CHRM5 agonist – CHRM5 agonism in calcium assay. P08912. CHO-K1 hM5 cells, Fluo-8 calcium fluorescence; 0% DMSO wells, 100% maximal acetylcholine response. activation, % at 3 µM. 360,000 compounds, 0.19% hits. AID 624037;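 active = activation above the run's mean over test compounds plus 3 SD, cut at about 23% in these data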;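 also: signal is peak over basal fluorescence ratio across the kinetic read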
Target sequence (P08912 whole entry, looked up): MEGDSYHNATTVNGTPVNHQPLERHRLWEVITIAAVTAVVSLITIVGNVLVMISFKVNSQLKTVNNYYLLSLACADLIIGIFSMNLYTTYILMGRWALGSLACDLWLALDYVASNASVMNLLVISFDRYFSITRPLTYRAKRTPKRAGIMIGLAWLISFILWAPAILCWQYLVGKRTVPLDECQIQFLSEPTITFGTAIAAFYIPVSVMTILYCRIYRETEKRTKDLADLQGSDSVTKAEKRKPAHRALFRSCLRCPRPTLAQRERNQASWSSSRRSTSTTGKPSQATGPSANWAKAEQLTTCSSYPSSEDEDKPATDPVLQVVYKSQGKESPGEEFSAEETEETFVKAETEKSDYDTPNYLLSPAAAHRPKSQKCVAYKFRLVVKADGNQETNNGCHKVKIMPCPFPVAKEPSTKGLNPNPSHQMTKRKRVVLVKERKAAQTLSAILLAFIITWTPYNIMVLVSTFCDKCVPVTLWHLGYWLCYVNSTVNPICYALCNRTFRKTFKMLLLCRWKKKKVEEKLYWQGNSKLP
M4 ag – CHRM4 agonism in calcium assay; CHO-K1 hM4/Gqi5, Fluo-8 calcium fluorescence; vehicle 0%, full acetylcholine response 100%; activation, % at 3 µM; AID 624127; 360,000 compounds, 0.14% hits; P08173;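 active = activation above the run mean over all test wells plus 3 SD, cut at about 32% in these data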;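 also: peak over basal fluorescence ratio per well then scaled between controls; 0% = DMSO wells and 100% = acetylcholine at EC100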
CHRM5 antagonist – blocks acetylcholine activation of human M5 receptor. P08912. CHO-hM5 cells, Fluo-8 calcium fluorescence, ACh EC80. inhibition, % at 3 µM. 360,000 compounds, 0.59% hits;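 active = inhibition above a per-plate cutoff, the mean of that plate's test compounds plus 3 SD, cut at about 27% in these data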;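 also: 0% = acetylcholine EC80 with DMSO and 100% = DMSO without agonist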
M5 PAM – potentiates acetylcholine response at human M5 receptor | activation, % at 3 µM | 360,000 compounds, 0.3% hits | P08912 | CHO-K1 hM5, Fluo-8 calcium, ACh EC20 PAM; 0% = ACh EC20, 100% = ACh EC100 | AID 624038;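 active = activation above the run cutoff, the mean activation of all test compounds plus 3 SD, cut at about 18% in these data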
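Test system: CHO-K1 hM5 cells / Doses: single-point, 3 µM nominal / Times: Post-acetylcholine fluorescence recording 140 s / Technique: Fluo-8 calcium fluorescence / Measure: Max/basal fluorescence ratio as % of EC20–EC100 ACh window / Benchmarks: low control EC20 acetylcholine (0%), high control EC100 acetylcholine (100%) / Replicates: one well per compound, no replicates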
M4 antag – antagonists of human muscarinic M4 receptor (CHRM4); P08173; CHO-hM4 cells, ACh EC80, Fluo-8 calcium fluorescence; inhibition, % at 3 µM; 360,000 compounds, 0.73% hits;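 active = inhibition above its plate's cutoff, the mean inhibition of sample wells plus 3 SD, cut at about 27% in these data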;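 also: 0% = acetylcholine EC80 with DMSO and 100% = DMSO without agonist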
CHRM4 PAM – potentiates acetylcholine response at human M4 receptor | activation, % at 3 µM | P08173 | 360,000 compounds, 0.4% hits | CHO-K1 hM4/Gqi5, Fluo-8 calcium fluorescence, ACh EC20; 0% = ACh EC20, 100% = maximal ACh;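 active = activation above its plate's cutoff, the mean activation of sample wells plus 3 SD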
The depositor's hits bear a star. Most compounds without a hit are left out; they make up all but 1.9% or so of the library.

SMILES	CHRM5 agonist	M4 ag	CHRM5 antagonist	M5 PAM	M4 antag	CHRM4 PAM
CC(C)OP(=O)(OC(C)C)C(Nc1cccc(C(=O)O)c1)c1ccccc1 (stereo unspecified)	5.1	-0.1	9.4	-1.4	-3.5	1.4
COc1cc(C2Nc3cc(Cl)c(S(N)(=O)=O)cc3S(=O)(=O)N2)cc(OC)c1OC (stereo unspecified)	1.8	-0.1	0.7	5.7	10.2	23.9*
CCOC(=O)C1CCN(C(=O)c2ccc(OC3CCN(C(=O)COC)CC3)cc2)CC1	-4.5	1.1	-15.8	5.7	-5.2	19.9*
O=C(C(=O)N1CCN(c2ccccc2)CC1)c1cccc(Br)c1	-0.9	6.9	3.2	-3.9	30.4*	-3.5
COc1ccc(C(=O)N/N=C/c2ccc(OC)c(COc3c(F)c(F)cc(F)c3F)c2)cc1	-4.9	4.3	10.5	1.8	-4.4	-7.5
CN(C)c1cccc(CNC(=O)c2csc(COCCO)n2)c1	0.4	0.3	4.6	1.9	-0.1	4.9
Cc1ccc2nc(-c3cccc(-c4cccc(Cl)c4)c3)c(NCc3ccccc3)n2c1	-3.0	7.5	27.9*	-31.9	28.4*	-10.3
COc1ccc(NC(=O)CCSCCc2ccccn2)cc1OC	1.3	2.0	1.3	0.4	-9.7	6.3
CCCCOC(=O)/C(=C\c1ccc([N+](=O)[O-])o1)NC(=O)c1ccccc1	-5.8	1.9	4.0	-0.9	28.6*	-6.7
Cc1csc(NC(=O)C(CC(C)C)NS(=O)(=O)c2ccc3c(c2)oc(=O)n3C)n1 (stereo unspecified)	5.3	-0.1	1.6	-7.0	34.4*	-11.5
COc1ccccc1CCNC(=O)C(=O)c1cn(CC(=O)N2CCCC2)c2ccccc12	-1.6	8.3	-7.5	0.8	-23.1	0.2
Cc1ccccc1N1CCN(CCCN2C(=O)CC(=C(c3ccccc3)c3ccccc3)C2=O)CC1	-8.9	-3.0	-0.6	-14.1	38.3*	-17.1
O=C(Nc1ccccc1Cl)c1cc(S(=O)(=O)N2CCCC(C(=O)O)C2)ccc1F (stereo unspecified)	1.9	-0.8	4.5	-3.5	-17.8	51.4*
Cc1ccsc1CNC(=O)C1(C)CCN1C(=O)C(C)C (stereo unspecified)	-1.2	2.1	-1.6	1.2	-20.8	2.2
CCCCCCCCCC[N+](C)(C)CC/C=C1/c2ccccc2Sc2ccc(Cl)cc21	-8.2	-0.6	60.0*	-18.6	41.0*	-19.9
Cc1ccc(S(=O)(=O)/N=C2/NC(=O)/C(=C\c3cc(Br)cc(Br)c3O)S2)cc1	35.5*	11.0	14.3	-9.3	1.0	-5.4
COCCn1c(=NC(=O)CCS(=O)(=O)c2ccccc2)sc2cc(F)ccc21	-3.3	2.8	5.9	-8.1	9.3	-0.5
CN1C(=O)/C(=C/c2ccccc2OCc2cccc(F)c2)N(C)C1=S	-5.3	-1.3	44.9*	-18.2	64.8*	-23.5
CNc1ccc(C=C2C=Cc3ccccc32)cc1	5.6	2.8	2.4	2.1	-5.1	8.1
Cc1sc(NC(=S)NC(=O)c2ccco2)c(C(N)=O)c1C	0.9	12.8	31.4*	-18.9	0.5	-5.6
CCCOc1ccc(CSc2nc3ccccc3[nH]2)cc1	2.4	8.2	41.6*	-21.2	25.0	-7.0
COc1ccc(S(=O)(=O)N2CCCCC2C(=O)O)cc1OC (stereo unspecified)	-2.7	0.6	-1.6	20.9*	3.2	-0.2
COc1cc2c(cc1OC)C(c1cccc(Br)c1)NC(=O)C2 (stereo unspecified)	11.3	0.7	-12.0	24.0*	5.1	-9.2
Cc1cc(Br)ccc1NC(=O)CN1C(=O)C2C3CC(c4ccccc4)C(C3)C2C1=O (stereo unspecified)	2.5	10.2	19.4	-9.4	28.2*	-21.2
COc1ccccc1C(CC(=O)c1ccccc1)CC(=O)c1ccccc1	-2.8	-0.1	-4.3	-11.5	-6.7	-8.1
SMILES	CHRM5 agonist	M4 ag	CHRM5 antagonist	M5 PAM	M4 antag	CHRM4 PAM
CC(=O)/C=C1/C(=O)Nc2ccccc21	0.3	2.2	28.4*	9.2	4.0	1.9
Cc1ccc(NC(=O)c2nc[nH]c2C(=O)N(C)CCO)cc1	1.6	1.0	-2.2	-1.7	-0.1	-3.0
COC(=O)c1ccc(OCC2c3cc(OC)c(OC)cc3CCN2C(=O)c2ccco2)cc1 (stereo unspecified)	2.1	21.5	17.1	-15.3	29.7*	-13.6
O=C(O)c1cc(Cl)ccc1-c1ccc(/C=C/c2cc(C(F)(F)F)[nH]c(=O)n2)o1	42.0*	39.4*	0.0	-2.5	11.5	-5.2
Cc1nc(SCc2ccccc2)[nH]c(=O)c1CC(=O)OCC(C)C	-1.7	1.1	8.9	0.8	9.9	2.2
CCc1nc2ccc(C(=O)NCCN3CCCC3)cn2c1N(C)Cc1ccc(OC)cc1	-3.2	0.8	-4.8	-7.1	55.9*	-15.2
Cc1ccc(C)c(N2CCN(C(=O)c3cn(C)c4ccc(S(=O)(=O)N(C)C)cc4c3=O)CC2)c1	-3.2	0.7	13.4	-19.3	95.1*	-14.7
S=C(Nc1cccc(Cl)c1Cl)NC1CCN(Cc2ccccc2)CC1	-1.1	9.3	-2.3	5.4	8.6	-0.1
Cc1ccc(-n2nnnc2-c2ccco2)cc1	-5.2	-0.4	4.4	10.0	2.7	-1.7
CCOc1cc(NC(=O)c2cccs2)c(OCC)cc1NC(=O)CCC(=O)NCC1CCCO1 (stereo unspecified)	-1.2	5.0	3.1	-5.4	1.7	-6.3
CN1CCN(C2Cc3cc(Cl)ccc3Sc3cc(F)ccc32)CC1 (stereo unspecified)	-17.6	22.8	58.8*	-31.8	94.2*	-64.4
Cc1ccc(S(=O)(=O)Nc2cccc3ncccc23)cc1	-0.7	4.3	-1.3	-2.1	-4.7	12.1
COC(=O)Cn1c(O)c(N=NC(=O)CNC(=O)c2ccc3c(c2)OCCO3)c2ccccc21	-8.6	3.3	-1.3	10.9	-1.1	2.0
C#CCN(C[C@@H]1[C@@H](OC(=O)NCc2ccccc2F)[C@@H](OC(=O)NCc2ccccc2F)CN(C(=O)OC(C)C)N1C(=O)OC(C)C)S(=O)(=O)c1ccc(C)cc1	0.6	2.3	6.5	-4.6	-6.9	-5.1
Oc1ccc2c(c1)OCC1(O)Cc3cc(O)c(O)cc3C21 (stereo unspecified)	8.0	52.3*	5.8	-4.1	6.5	-17.4
CCc1nc2ccc(C(=O)N3CCN(C(=O)c4ccco4)CC3)cn2c1N(C=O)Cc1ccc(OC)cc1	-3.0	1.0	12.7	3.6	1.2	-4.0
CCN1CCN(C(=O)c2c(-c3c(Cl)cccc3Cl)noc2C)CC1	-6.6	0.2	4.1	0.2	-1.3	-0.2
CN(NS(=O)(=O)c1ccc(Br)cc1)c1nc(C(F)(F)F)nc2ccccc12	0.1	4.9	28.6*	-9.4	-10.0	1.7
O=C(CCNC(=O)c1ccc([N+](=O)[O-])cc1)Nc1ccc(S(=O)(=O)N2CCOCC2)cc1	-1.5	-0.1	4.1	4.0	4.0	8.2

Compound activity (PubChem BioAssay)
